ChEMBL document CHEMBL4689842, “EUbOPEN Chemogenomics Library wave 1” (2021)

System: U2OS
Experiment: Multiplex assay against U2OS
Format: toxicity, cell-based
Conditions: human
Summary of the method: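 Tubulin, mitochondrial-mass and membrane-permeability phenotypes are per cents of healthy-nucleus cells. Cells were gated by CellPathfinder machine learning into Hoechst high-intensity objects or normal cells, normal cells into healthy, pyknosed or fragmented nuclei, and pyknosed cells into mitotic or apoptotic. Before that, live cells stained at seeding with Hoechst33342, BioTracker Green Microtubule Cytoskeleton Dye, MitoTracker Red and Annexin V Alexa Fluor 680 were imaged on a CQ1 microscope at 37°C and 5% CO2 after compound addition.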

[1] = 12 h, 1 µM, compound concentration 1 uM, replicate 1
[2] = 12 h, 1 µM, compound concentration 1 uM, replicate 2
[3] = 12 h, 10 µM, compound concentration 10 uM, replicate 1
[4] = 12 h, 10 µM, compound concentration 10 uM, replicate 2
[5] = 24 h, 1 µM, compound concentration 1 uM, replicate 1
[6] = 24 h, 1 µM, compound concentration 1 uM, replicate 2
[7] = 24 h, 10 µM, compound concentration 10 uM, replicate 1
[8] = 24 h, 10 µM, compound concentration 10 uM, replicate 2
[9] = 48 h, 1 µM, compound concentration 1 uM, replicate 1
[10] = 48 h, 1 µM, compound concentration 1 uM, replicate 2
[11] = 48 h, 10 µM, compound concentration 10 uM, replicate 1
[12] = 48 h, 10 µM, compound concentration 10 uM, replicate 2

CC(C)OC(=O)N1CCC(Oc2ncnc3c2cnn3-c2ccc(S(C)(=O)=O)cc2F)CC1
Population Apoptotic (%) [1]: 57% | Population Fragmented Nuclei (%) [1]: 11% | Population Healthy Nuclei (%) [1]: 80% | Population Hoechst High Intensity Objects (%) [1]: 6% | Population Membrane Permeable-Phenotype (%) [1]: 6% | Population Mitochondria Different-Phenotype (%) [1]: 8% | Population Mitotic Cells (%) [1]: 42% | Population Normal (%) [1]: 93% | Population Pyknosed Nuclei (%) [1]: 7% | Population Tubulin-Different-Phenotype (%) [1]: 12% | Total Cell Count [1]: 95 | Population Apoptotic (%) [2]: 33% | Population Fragmented Nuclei (%) [2]: 5% | Population Healthy Nuclei (%) [2]: 91% | Population Hoechst High Intensity Objects (%) [2]: 7% | Population Membrane Permeable-Phenotype (%) [2]: 4% | Population Mitotic Cells (%) [2]: 66% | Population Normal (%) [2]: 92% | Population Pyknosed Nuclei (%) [2]: 3% | Population Tubulin-Different-Phenotype (%) [2]: 7% | Total Cell Count [2]: 97 | Population Apoptotic (%) [3]: 20% | Population Fragmented Nuclei (%) [3]: 11% | Population Healthy Nuclei (%) [3]: 77% | Population Hoechst High Intensity Objects (%) [3]: 6% | Population Membrane Permeable-Phenotype (%) [3]: 6% | Population Mitochondria Different-Phenotype (%) [3]: 19% | Population Mitotic Cells (%) [3]: 79% | Population Normal (%) [3]: 93% | Population Pyknosed Nuclei (%) [3]: 11% | Population Tubulin-Different-Phenotype (%) [3]: 24% | Total Cell Count [3]: 221 | Population Apoptotic (%) [4]: 18% | Population Fragmented Nuclei (%) [4]: 5% | Population Membrane Permeable-Phenotype (%) [4]: 0% | Population Mitochondria Different-Phenotype (%) [4]: 5% | Population Mitotic Cells (%) [4]: 81% | Population Pyknosed Nuclei (%) [4]: 16% | Population Tubulin-Different-Phenotype (%) [4]: 28% | Total Cell Count [4]: 72 | Population Apoptotic (%) [5]: 57% | Population Fragmented Nuclei (%) [5]: 10% | Population Healthy Nuclei (%) [5]: 83% | Population Hoechst High Intensity Objects (%) [5]: 6% | Population Membrane Permeable-Phenotype (%) [5]: 5% | Population Mitochondria Different-Phenotype (%) [5]: 5% | Population Mitotic Cells (%) [5]: 42% | Population Normal (%) [5]: 93% | Population Pyknosed Nuclei (%) [5]: 6% | Population Tubulin-Different-Phenotype (%) [5]: 11% | Total Cell Count [5]: 123 | Population Apoptotic (%) [6]: 50% | Population Fragmented Nuclei (%) [6]: 4% | Population Healthy Nuclei (%) [6]: 86% | Population Hoechst High Intensity Objects (%) [6]: 2% | Population Mitochondria Different-Phenotype (%) [6]: 4% | Population Mitotic Cells (%) [6]: 50% | Population Normal (%) [6]: 97% | Population Pyknosed Nuclei (%) [6]: 8% | Population Tubulin-Different-Phenotype (%) [6]: 9% | Total Cell Count [6]: 116 | Population Apoptotic (%) [7]: 20% | Population Fragmented Nuclei (%) [7]: 10% | Population Healthy Nuclei (%) [7]: 79% | Population Hoechst High Intensity Objects (%) [7]: 4% | Population Membrane Permeable-Phenotype (%) [7]: 1% | Population Mitochondria Different-Phenotype (%) [7]: 14% | Population Mitotic Cells (%) [7]: 79% | Population Normal (%) [7]: 95% | Population Pyknosed Nuclei (%) [7]: 10% | Population Tubulin-Different-Phenotype (%) [7]: 13% | Total Cell Count [7]: 248 | Population Apoptotic (%) [8]: 33% | Population Fragmented Nuclei (%) [8]: 5% | Population Healthy Nuclei (%) [8]: 87% | Population Hoechst High Intensity Objects (%) [8]: 2% | Population Mitochondria Different-Phenotype (%) [8]: 2% | Population Mitotic Cells (%) [8]: 66% | Population Normal (%) [8]: 97% | Population Pyknosed Nuclei (%) [8]: 6% | Population Tubulin-Different-Phenotype (%) [8]: 31% | Total Cell Count [8]: 93 | Population Apoptotic (%) [9]: 27% | Population Fragmented Nuclei (%) [9]: 6% | Population Healthy Nuclei (%) [9]: 83% | Population Hoechst High Intensity Objects (%) [9]: 4% | Population Membrane Permeable-Phenotype (%) [9]: 1% | Population Mitotic Cells (%) [9]: 72% | Population Normal (%) [9]: 95% | Population Pyknosed Nuclei (%) [9]: 9% | Population Tubulin-Different-Phenotype (%) [9]: 5% | Total Cell Count [9]: 193 | Population Apoptotic (%) [10]: 30% | Population Fragmented Nuclei (%) [10]: 5% | Population Healthy Nuclei (%) [10]: 88% | Population Hoechst High Intensity Objects (%) [10]: 2% | Population Membrane Permeable-Phenotype (%) [10]: 7% | Population Mitochondria Different-Phenotype (%) [10]: 10% | Population Mitotic Cells (%) [10]: 69% | Population Normal (%) [10]: 97% | Population Pyknosed Nuclei (%) [10]: 6% | Population Tubulin-Different-Phenotype (%) [10]: 9% | Total Cell Count [10]: 199 | Population Apoptotic (%) [11]: 35% | Population Fragmented Nuclei (%) [11]: 5% | Population Healthy Nuclei (%) [11]: 82% | Population Hoechst High Intensity Objects (%) [11]: 2% | Population Membrane Permeable-Phenotype (%) [11]: 2% | Population Mitochondria Different-Phenotype (%) [11]: 13% | Population Mitotic Cells (%) [11]: 64% | Population Normal (%) [11]: 97% | Population Pyknosed Nuclei (%) [11]: 11% | Population Tubulin-Different-Phenotype (%) [11]: 8% | Total Cell Count [11]: 324 | Population Apoptotic (%) [12]: 40% | Population Fragmented Nuclei (%) [12]: 3% | Population Healthy Nuclei (%) [12]: 92% | Population Hoechst High Intensity Objects (%) [12]: 1% | Population Mitochondria Different-Phenotype (%) [12]: 12% | Population Mitotic Cells (%) [12]: 60% | Population Normal (%) [12]: 98% | Population Pyknosed Nuclei (%) [12]: 3% | Population Tubulin-Different-Phenotype (%) [12]: 37% | Total Cell Count [12]: 157

COc1cc2ncn(-c3cc(OCc4ccccc4C(F)(F)F)c(C(N)=O)s3)c2cc1OC [GW843682X]
Population Apoptotic (%) [1]: 54% | Population Fragmented Nuclei (%) [1]: 15% | Population Healthy Nuclei (%) [1]: 78% | Population Hoechst High Intensity Objects (%) [1]: 7% | Population Membrane Permeable-Phenotype (%) [1]: 12% | Population Mitochondria Different-Phenotype (%) [1]: 17% | Population Mitotic Cells (%) [1]: 45% | Population Normal (%) [1]: 92% | Population Pyknosed Nuclei (%) [1]: 6% | Population Tubulin-Different-Phenotype (%) [1]: 28% | Total Cell Count [1]: 170 | Population Apoptotic (%) [2]: 50% | Population Fragmented Nuclei (%) [2]: 9% | Population Healthy Nuclei (%) [2]: 80% | Population Hoechst High Intensity Objects (%) [2]: 10% | Population Mitochondria Different-Phenotype (%) [2]: 10% | Population Mitotic Cells (%) [2]: 50% | Population Normal (%) [2]: 89% | Population Pyknosed Nuclei (%) [2]: 9% | Population Tubulin-Different-Phenotype (%) [2]: 20% | Total Cell Count [2]: 83 | Population Apoptotic (%) [3]: 54% | Population Fragmented Nuclei (%) [3]: 12% | Population Healthy Nuclei (%) [3]: 71% | Population Hoechst High Intensity Objects (%) [3]: 13% | Population Membrane Permeable-Phenotype (%) [3]: 28% | Population Mitochondria Different-Phenotype (%) [3]: 83% | Population Mitotic Cells (%) [3]: 45% | Population Normal (%) [3]: 86% | Population Pyknosed Nuclei (%) [3]: 15% | Population Tubulin-Different-Phenotype (%) [3]: 97% | Total Cell Count [3]: 185 | Population Apoptotic (%) [4]: 50% | Population Fragmented Nuclei (%) [4]: 13% | Population Healthy Nuclei (%) [4]: 75% | Population Hoechst High Intensity Objects (%) [4]: 6% | Population Membrane Permeable-Phenotype (%) [4]: 25% | Population Mitochondria Different-Phenotype (%) [4]: 88% | Population Mitotic Cells (%) [4]: 50% | Population Normal (%) [4]: 93% | Population Pyknosed Nuclei (%) [4]: 11% | Population Tubulin-Different-Phenotype (%) [4]: 98% | Total Cell Count [4]: 68 | Population Apoptotic (%) [5]: 62% | Population Fragmented Nuclei (%) [5]: 14% | Population Healthy Nuclei (%) [5]: 76% | Population Hoechst High Intensity Objects (%) [5]: 3% | Population Mitochondria Different-Phenotype (%) [5]: 22% | Population Mitotic Cells (%) [5]: 37% | Population Normal (%) [5]: 96% | Population Pyknosed Nuclei (%) [5]: 8% | Population Tubulin-Different-Phenotype (%) [5]: 20% | Total Cell Count [5]: 166 | Population Apoptotic (%) [6]: 55% | Population Fragmented Nuclei (%) [6]: 11% | Population Healthy Nuclei (%) [6]: 74% | Population Hoechst High Intensity Objects (%) [6]: 5% | Population Membrane Permeable-Phenotype (%) [6]: 10% | Population Mitochondria Different-Phenotype (%) [6]: 19% | Population Mitotic Cells (%) [6]: 44% | Population Normal (%) [6]: 94% | Population Pyknosed Nuclei (%) [6]: 14% | Population Tubulin-Different-Phenotype (%) [6]: 17% | Total Cell Count [6]: 85 | Population Apoptotic (%) [7]: 51% | Population Fragmented Nuclei (%) [7]: 14% | Population Healthy Nuclei (%) [7]: 66% | Population Hoechst High Intensity Objects (%) [7]: 9% | Population Membrane Permeable-Phenotype (%) [7]: 42% | Population Mitochondria Different-Phenotype (%) [7]: 90% | Population Mitotic Cells (%) [7]: 48% | Population Normal (%) [7]: 90% | Population Pyknosed Nuclei (%) [7]: 18% | Population Tubulin-Different-Phenotype (%) [7]: 98% | Total Cell Count [7]: 190 | Population Apoptotic (%) [8]: 50% | Population Fragmented Nuclei (%) [8]: 13% | Population Healthy Nuclei (%) [8]: 69% | Population Membrane Permeable-Phenotype (%) [8]: 41% | Population Mitochondria Different-Phenotype (%) [8]: 91% | Population Mitotic Cells (%) [8]: 50% | Population Pyknosed Nuclei (%) [8]: 17% | Population Tubulin-Different-Phenotype (%) [8]: 97% | Total Cell Count [8]: 67 | Population Apoptotic (%) [9]: 71% | Population Fragmented Nuclei (%) [9]: 16% | Population Healthy Nuclei (%) [9]: 66% | Population Hoechst High Intensity Objects (%) [9]: 8% | Population Membrane Permeable-Phenotype (%) [9]: 16% | Population Mitochondria Different-Phenotype (%) [9]: 33% | Population Mitotic Cells (%) [9]: 28% | Population Normal (%) [9]: 91% | Population Pyknosed Nuclei (%) [9]: 16% | Population Tubulin-Different-Phenotype (%) [9]: 18% | Total Cell Count [9]: 160 | Population Apoptotic (%) [10]: 62% | Population Fragmented Nuclei (%) [10]: 9% | Population Healthy Nuclei (%) [10]: 79% | Population Hoechst High Intensity Objects (%) [10]: 6% | Population Membrane Permeable-Phenotype (%) [10]: 27% | Population Mitochondria Different-Phenotype (%) [10]: 37% | Population Mitotic Cells (%) [10]: 37% | Population Normal (%) [10]: 93% | Population Pyknosed Nuclei (%) [10]: 10% | Population Tubulin-Different-Phenotype (%) [10]: 34% | Total Cell Count [10]: 91 | Population Apoptotic (%) [11]: 78% | Population Fragmented Nuclei (%) [11]: 17% | Population Healthy Nuclei (%) [11]: 53% | Population Hoechst High Intensity Objects (%) [11]: 9% | Population Membrane Permeable-Phenotype (%) [11]: 71% | Population Mitochondria Different-Phenotype (%) [11]: 93% | Population Mitotic Cells (%) [11]: 21% | Population Normal (%) [11]: 90% | Population Pyknosed Nuclei (%) [11]: 29% | Population Tubulin-Different-Phenotype (%) [11]: 97% | Total Cell Count [11]: 187 | Population Apoptotic (%) [12]: 71% | Population Fragmented Nuclei (%) [12]: 18% | Population Healthy Nuclei (%) [12]: 62% | Population Hoechst High Intensity Objects (%) [12]: 6% | Population Membrane Permeable-Phenotype (%) [12]: 68% | Population Mitochondria Different-Phenotype (%) [12]: 88% | Population Mitotic Cells (%) [12]: 28% | Population Normal (%) [12]: 93% | Population Pyknosed Nuclei (%) [12]: 19% | Total Cell Count [12]: 78
